In ChEMBL document CHEMBL1137377, “Evaluation of azasterols as anti-parasitics” (J Med Chem, 2006):

How the values were obtained:
Trypanosoma cruzi = assay: Antitrypanosomal activity against Trypanosoma cruzi trypomastigotes in CD1 mouse macrophage; type: functional; details: read-out: ED50 (the source's name)
Procedure, shortened: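 Starch-induced CD1 peritoneal macrophages plated at 4 × 10^5/mL, infected after 24 h with T. cruzi Tulahuan LAC-Z trypomastigotes. 24 h later, drug exposure for 3 days. ED50 by curve fitting.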

[1] = tested on: Trypanosoma brucei rhodesiense; assay: Antitrypanosomal activity against Trypanosoma brucei rhodesiense trypomastigotes; type: functional; details: read-out: ED50 (the source's name)
Procedure, shortened: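 Bloodstream-form STIB900 trypomastigotes grown in HMI-18 + 15% HIFCS at 37 °C, 5% CO2. Seeded at 2 × 10^5/mL onto drug dilutions (top 30 µg/mL) for 72 h. Alamar Blue read 5-6 h later by fluorescence (ex/em 530/585 nm). ED50 by curve fitting.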

Plasmodium falciparum [2] = assay: Antimalarial activity against Plasmodium falciparum 3D7; type: functional, organism-based; details: read-out: ED50 (the source's name)
Procedure, shortened: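 Synchronized ring-stage 3D7 culture at 1% parasitemia in RPMI 1640, 5% hematocrit, 37 °C, 5% CO2. Top final drug concentration 30 µg/mL. After 24 h, (3H)-hypoxanthine added (0.2 µCi/well), then 48 h further incubation. Plates freeze/thawed and harvested, and hypoxanthine uptake counted. ED50 by curve fitting.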

Plasmodium falciparum [3] = assay: Antimalarial activity against Plasmodium falciparum K1; type: functional, organism-based; details: read-out: ED50 (the source's name)
KB = assay: Cytotoxicity against KB cell line; type: functional; details: Homo sapiens, read-out: TD50 (the source's name)
Leishmania donovani = assay: Antileishmanial activity against Leishmania donovani amastigotes in CD1 mouse macrophage; type: functional, organism-based; details: read-out: ED50 (the source's name)
Procedure, shortened: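 Peritoneal macrophages from starch-induced CD1 mice, kept 24 h in RPMI1640 + 10% HIFCS at 37 °C, 5% CO2. Infected with L. donovani MHOM/ET/67/L82 amastigotes from hamster spleen at 5 parasites:1 macrophage. After 24 h, drug exposure for 5 days, overlay replaced day 3. Top concentration 30 µg/mL, quadruplicate. Slides methanol-fixed, Giemsa-stained, counted microscopically. ED50 by curve fitting.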

COC(=O)CCCCCNC[C@@H](C)[C@H]1CC[C@H]2C3CC=C4C[C@@H](O)CC[C@]4(C)[C@H]3CC[C@]12C (some centres undefined)
EC50 (Trypanosoma cruzi): < 2.41 µM | EC50 [1]: 2.15 µM | EC50 (Plasmodium falciparum [2]): 1.31 µM | EC50 (Plasmodium falciparum [3]): 0.5 µM | CC50 (KB): 6.09 µM

COC(=O)CCCCCCNC(=O)[C@@H](C)[C@H]1CC[C@H]2C3CC=C4C[C@@H](OC(C)=O)CC[C@]4(C)[C@H]3CC[C@]12C (some centres undefined)
EC50 (Leishmania donovani): > 57 µM | EC50 (Trypanosoma cruzi): 10.8 µM | EC50 [1]: 7.91 µM | EC50 (Plasmodium falciparum [2]): 14.4 µM | EC50 (Plasmodium falciparum [3]): 1.26 µM | CC50 (KB): > 566 µM

COC(=O)CCCCCCCNC[C@@H](C)[C@H]1CC[C@H]2C3CC=C4C[C@@H](O)CC[C@]4(C)[C@H]3CC[C@]12C (some centres undefined)
EC50 (Trypanosoma cruzi): 2.64 µM | EC50 [1]: 0.308 µM | EC50 (Plasmodium falciparum [2]): 0.349 µM | EC50 (Plasmodium falciparum [3]): 0.062 µM | CC50 (KB): 6.17 µM

C[C@H](CNCC[C@H](NC(=O)OC(C)(C)C)C(=O)O)[C@H]1CC[C@H]2C3CC=C4C[C@@H](O)CC[C@]4(C)[C@H]3CC[C@]12C (some centres undefined)
EC50 (Trypanosoma cruzi): < 2.08 µM | EC50 [1]: > 56 µM | EC50 (Plasmodium falciparum [2]): 36.6 µM | EC50 (Plasmodium falciparum [3]): 38.1 µM | CC50 (KB): > 563 µM

COC(=O)CCCCCCCNC(=O)[C@@H](C)[C@H]1CC[C@H]2C3CC=C4C[C@@H](OC(C)=O)CC[C@]4(C)[C@H]3CC[C@]12C (some centres undefined)
EC50 (Leishmania donovani): > 55 µM | EC50 (Trypanosoma cruzi): > 55 µM | EC50 [1]: 0.607 µM | EC50 (Plasmodium falciparum [2]): 21.5 µM | EC50 (Plasmodium falciparum [3]): 2.87 µM | CC50 (KB): > 552 µM

COC(=O)CNC[C@@H](C)[C@H]1CC[C@H]2C3CC=C4C[C@@H](O)CC[C@]4(C)[C@H]3CC[C@]12C (some centres undefined)
EC50 (Trypanosoma cruzi): < 2.75 µM | EC50 [1]: 4.91 µM | EC50 (Plasmodium falciparum [2]): 40.6 µM | EC50 (Plasmodium falciparum [3]): 22.2 µM | CC50 (KB): 45 µM

COC(=O)CNC(=O)[C@@H](C)[C@H]1CC[C@H]2C3CC=C4C[C@@H](OC(C)=O)CC[C@]4(C)[C@H]3CC[C@]12C (some centres undefined)
EC50 (Leishmania donovani): > 65 µM | EC50 (Trypanosoma cruzi): 42.2 µM | EC50 [1]: 24 µM | EC50 (Plasmodium falciparum [2]): 60 µM | EC50 (Plasmodium falciparum [3]): 9.6 µM | CC50 (KB): > 653 µM

CC(=O)O[C@H]1CC[C@@]2(C)C(=CCC3[C@@H]4CC[C@H]([C@H](C)CNCCCC[C@H](NC(=O)OCc5ccccc5)C(=O)OCc5ccccc5)[C@@]4(C)CC[C@@H]32)C1 (some centres undefined)
EC50 (Trypanosoma cruzi): 1.71 µM | EC50 [1]: 0.619 µM | EC50 (Plasmodium falciparum [2]): 0.839 µM | EC50 (Plasmodium falciparum [3]): 0.069 µM | CC50 (KB): 29.8 µM

COC(=O)[C@H](CCCCNC[C@@H](C)[C@H]1CC[C@H]2C3CC=C4C[C@@H](OC(C)=O)CC[C@]4(C)[C@H]3CC[C@]12C)NC(=O)OCc1ccccc1 (some centres undefined)
EC50 (Trypanosoma cruzi): < 1.71 µM | EC50 [1]: 0.753 µM | EC50 (Plasmodium falciparum [2]): 0.799 µM | EC50 (Plasmodium falciparum [3]): 0.215 µM | CC50 (KB): 5.35 µM

COC(=O)CCCNC[C@@H](C)[C@H]1CC[C@H]2C3CC=C4C[C@@H](O)CC[C@]4(C)[C@H]3CC[C@]12C (some centres undefined)
EC50 (Trypanosoma cruzi): < 2.57 µM | EC50 [1]: 5.05 µM | EC50 (Plasmodium falciparum [2]): 7.53 µM | EC50 (Plasmodium falciparum [3]): 1.95 µM | CC50 (KB): 1.55 µM

C[C@H](CNCCCC[C@H](NC(=O)OCc1ccccc1)C(=O)O)[C@H]1CC[C@H]2C3CC=C4C[C@@H](O)CC[C@]4(C)[C@H]3CC[C@]12C (some centres undefined)
EC50 (Trypanosoma cruzi): 9.52 µM | EC50 [1]: > 50 µM | EC50 (Plasmodium falciparum [2]): 16.7 µM | EC50 (Plasmodium falciparum [3]): 6.29 µM | CC50 (KB): > 504 µM

COC(=O)CCCNC(=O)[C@@H](C)[C@H]1CC[C@H]2C3CC=C4C[C@@H](OC(C)=O)CC[C@]4(C)[C@H]3CC[C@]12C (some centres undefined)
EC50 (Leishmania donovani): > 62 µM | EC50 (Trypanosoma cruzi): 4.7 µM | EC50 [1]: 9.15 µM | EC50 (Plasmodium falciparum [2]): 16.2 µM | EC50 (Plasmodium falciparum [3]): 11.6 µM | CC50 (KB): > 615 µM

COC(=O)CCCCCNC(=O)[C@@H](C)[C@H]1CC[C@H]2C3CC=C4C[C@@H](OC(C)=O)CC[C@]4(C)[C@H]3CC[C@]12C (some centres undefined)
EC50 (Leishmania donovani): > 58 µM | EC50 (Trypanosoma cruzi): 2.54 µM | EC50 [1]: 3.45 µM | EC50 (Plasmodium falciparum [2]): 21.3 µM | EC50 (Plasmodium falciparum [3]): 19.8 µM | CC50 (KB): > 582 µM

C[C@H](C(=O)NCCCCCC(=O)O)[C@H]1CC[C@H]2C3CC=C4C[C@@H](O)CC[C@]4(C)[C@H]3CC[C@]12C (some centres undefined)
EC50 (Leishmania donovani): > 65 µM | EC50 (Trypanosoma cruzi): 11.4 µM | EC50 [1]: 10.4 µM | EC50 (Plasmodium falciparum [2]): > 65 µM | CC50 (KB): 303 µM

CC(=O)O[C@H]1CC[C@@]2(C)C(=CCC3[C@@H]4CC[C@H]([C@H](C)C(=O)NCCC[C@H](NC(=O)OCc5ccccc5)C(=O)O)[C@@]4(C)CC[C@@H]32)C1 (some centres undefined)
EC50 (Leishmania donovani): > 47 µM | EC50 (Trypanosoma cruzi): > 47 µM | EC50 [1]: 1.7 µM | EC50 (Plasmodium falciparum [2]): > 47 µM | CC50 (KB): 147 µM

COC(=O)CCCCCCCNC[C@@H](C)[C@H]1CC[C@H]2C3CC=C4C[C@@H](OC(C)=O)CC[C@]4(C)[C@H]3CC[C@]12C (some centres undefined)
EC50 (Leishmania donovani): 14.8 µM | EC50 (Trypanosoma cruzi): 28.7 µM | EC50 [1]: 0.098 µM | EC50 (Plasmodium falciparum [2]): 2.64 µM | CC50 (KB): 10 µM

COC(=O)CCNC(=O)[C@@H](C)[C@H]1CC[C@H]2C3CC=C4C[C@@H](OC(C)=O)CC[C@]4(C)[C@H]3CC[C@]12C (some centres undefined)
EC50 (Leishmania donovani): > 63 µM | EC50 (Trypanosoma cruzi): 3.46 µM | EC50 [1]: 6 µM | EC50 (Plasmodium falciparum [2]): 17.4 µM | EC50 (Plasmodium falciparum [3]): 19.1 µM | CC50 (KB): 597 µM

COC(=O)CCCCCNC[C@@H](C)[C@H]1CC[C@H]2C3CC=C4C[C@@H](OC(C)=O)CC[C@]4(C)[C@H]3CC[C@]12C (some centres undefined)
EC50 (Leishmania donovani): 21.9 µM | EC50 (Trypanosoma cruzi): 20.5 µM | EC50 [1]: 0.033 µM | EC50 (Plasmodium falciparum [2]): 7.37 µM | CC50 (KB): 15.6 µM

COC(=O)CCCCNC(=O)[C@@H](C)[C@H]1CC[C@H]2C3CC=C4C[C@@H](OC(C)=O)CC[C@]4(C)[C@H]3CC[C@]12C (some centres undefined)
EC50 (Leishmania donovani): > 60 µM | EC50 (Trypanosoma cruzi): 2.43 µM | EC50 [1]: 3.01 µM | EC50 (Plasmodium falciparum [2]): 0.74 µM | EC50 (Plasmodium falciparum [3]): 8.43 µM | CC50 (KB): > 598 µM

COc1cc([C@@H]2c3cc4c(cc3[C@H](O)[C@H]3COC(=O)[C@H]23)OCO4)cc(OC)c1OC [PODOFILOX]
EC50 (Plasmodium falciparum [3]): 0.1 µM | CC50 (KB): 0.001 µM

C[C@H](CNCCCC(=O)O)[C@H]1CC[C@H]2C3CC=C4C[C@@H](O)CC[C@]4(C)[C@H]3CC[C@]12C (some centres undefined)
EC50 (Leishmania donovani): > 72 µM | EC50 (Trypanosoma cruzi): 47.3 µM | EC50 [1]: 14.4 µM | EC50 (Plasmodium falciparum [2]): 56.5 µM | CC50 (KB): 451 µM
